Results filed as inconclusive are left out.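 The calls were made as follows, unless noted: active = viability at or below 27.92% in each of two runs, the all-compound median minus 4 SD; inconclusive = no clear call, values can overlap the other calls; inactive = the rest.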
Tests used:
[1] = OD615 S. cerevisiae growth inhibition, permissive medium, pilot counter-assay, permissive growth control for S. cerevisiae lifespan shortening project (AID 705;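 active = growth inhibition above 25% in both replicates, a cutoff set 3 SD above the mean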); conditions: OD615, 24 h, at 10 µM, hits give high values
How it was run: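 System: Engineered DeaD yeast | Buffer or medium: SC raffinose/galactose permissive medium | Doses: 10 µM single dose, 0.25% DMSO | Times: 24 h exposure, 30 °C | Measured by: OD615 turbidity read | Read-out: Yeast growth inhibition indicated by reduced 24 h OD615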

[2] = Restrictive medium S. cerevisiae growth inhibition, OD615, pilot screen of yeast lifespan reduction project, restrictive growth control (AID 706;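 active = growth inhibition above a set limit, 3 SD over mean compound inhibition, in both replicates, cut at about 43% in these data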;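 also: modified DeaD lifespan yeast strain shifted to restrictive glucose medium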); conditions: OD615, 48 h, at 10 µM, hits give high values
How it was run: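 Assay system: engineered S. cerevisiae DeaD strain; Buffer or medium: CSMM-D glucose medium; Dosing: 10 µM compound, 0.25% DMSO; Times: cell pre-growth 4 h, compound exposure 48 h, 30 °C; Detection: absorbance (optical density) measured at 615 nm.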

[3] = viability gain of MRP-1-high H69AR cells under doxorubicin, pilot screen, MRP-1 activator project, CellTiter-Glo, duplicate (AID 807;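 active = viability increase at or above a cutoff of the median across tested compounds plus 3 SD, cut at about 8.5% in these data, passing the limit was not always enough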;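 also: compound pretreatment 18-22 h then 72 h combined with doxorubicin; 0% = doxorubicin alone and 100% = vehicle without doxorubicin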); conditions: H69AR viability with doxorubicin, CellTiter-Glo luminescence; at 10 µM; hits give high values
[4] = growth suppression of beta-catenin knockout HCT116, pilot screen, human colon tumor cells (AID 823;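 active = cell viability at or below a set limit in both duplicate runs, the limit being the all-compound median minus 4 SD, cut at about 23% in these data, passing the limit was not always enough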;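 also: 0% = wells killed by 20 µM Hyamine and 100% = untreated DMSO cell wells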); conditions: CellTiter-Glo, 60 h, at 10 µM, hits give low values
[5] = growth suppression of PTEN-deleted HCT116, pilot screen, cell-based, HCT116 clonal line, CellTiter-Glo (AID 824); conditions: 60 h, at 10 µM, hits give low values;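 also: 0% = 20 µM Hyamine control and 100% = vehicle cell control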
[6] = inhibitors of the yeast RAM network, pilot screen, dse1pr::URA3 reporter, 5-FOA selection (AID 869;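 active = inhibition over a set limit, the all-compound mean plus 3 SD, in both replicate runs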;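 also: 0% = DMSO wells with no growth and 100% = 10 µM 1-NA-PP1 with full growth; RAM network block rescues cells from 5-FOA so hits raise OD615 growth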); conditions: S. cerevisiae dse1pr::URA3 5-FOA growth, OD615, 2 d; at 10 µM; hits give high values; strain carries analog-sensitive mutant Cbk1 kinase
[7] = RAM signaling pathway blockade in yeast – S. cerevisiae, Pdr1DBD-CYC8 efflux-inhibited sensitized strain, primary screen (AID 1298;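 active = RAM network inhibition above 8.4% in each of two replicates, 3 SD over the compound average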;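 also: 0% = DMSO untreated cells without growth and 100% = 10 µM 1-NA-PP1 full growth; higher means more yeast growth rescued from 5-FOA killing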); conditions: S. cerevisiae cbk1-as DSE1-URA3 strain, 5-FOA growth OD615, 2 d; at 50 µM; hits give high values

C=C(C)Cn1c(COc2ccccc2)nnc1SCC(=O)O
inactive: growth inhibition [1] -9.65% | growth inhibition [2] -7.02% | viability increase [3] -4.09% | viability [4] 89.7% | viability [5] 90.6% | inhibition [6] 0.3% | RAM network inhibition [7] 0.88%

Cc1onc(-c2ccccc2Cl)c1C(=O)N(C)C1CCCCC1
inactive: growth inhibition [1] -18.5% | growth inhibition [2] -9.2% | viability increase [3] -2.42% | viability [4] 46.5% | viability [5] 63.2% | inhibition [6] -0.15% | RAM network inhibition [7] 2.15%

CC(C)Sc1nc2c(c(=O)n1C)SC(C)C2 (stereo not given)
inactive: growth inhibition [1] -7.53% | growth inhibition [2] 2.86% | viability increase [3] -1.28% | viability [4] 106% | viability [5] 99.5% | inhibition [6] 1.61% | RAM network inhibition [7] 5.77%

Cc1nc2ccccc2c2oc(C(=O)Nc3ccc4c(c3)OCCO4)cc12
inactive: growth inhibition [1] 6.06% | growth inhibition [2] 10.4% | viability increase [3] -1.19% | viability [4] 87.7% | viability [5] 95.3% | inhibition [6] -0.63% | RAM network inhibition [7] 8.55%

CN(C)C1NC(=O)c2cc(-c3ccccc3)sc2N1 (stereo not given)
inactive: growth inhibition [1] -5.92% | growth inhibition [2] -10.2% | viability increase [3] -0.01% | viability [4] 102% | viability [5] 104% | inhibition [6] 0.135% | RAM network inhibition [7] 2.33%

Cc1nc2ccccn2c1C(=O)NC1CCCCC1
inactive: growth inhibition [1] 4.45% | growth inhibition [2] 1.56% | viability increase [3] -1.3% | viability [4] 101% | viability [5] 103% | inhibition [6] 1.17% | RAM network inhibition [7] -0.77%

COc1ccccc1Nc1cc(C(=O)NCCCN2CCOCC2)c2ccccc2n1
inactive: growth inhibition [1] -7.99% | growth inhibition [2] -0.795% | viability increase [3] -3.47% | viability [4] 89.1% | viability [5] 91.4% | inhibition [6] 0.455% | RAM network inhibition [7] 0.58%

COCc1cc(C)nc2sc3c(=O)n(Cc4ccco4)nnc3c12
inactive: growth inhibition [1] -8.08% | growth inhibition [2] -13.3% | viability increase [3] -1.93% | viability [4] 100% | viability [5] 90.7% | inhibition [6] 4.2% | RAM network inhibition [7] 4.8%

O=C(O)CCC(C(=O)O)n1c(O)c(C2=c3ccccc3=NC2=O)sc1=S (stereo not given)
inactive: growth inhibition [1] -5.76% | growth inhibition [2] -1.01% | viability increase [3] -4.54% | viability [4] 97.7% | viability [5] 95.3% | inhibition [6] 2.23% | RAM network inhibition [7] -0.11%

O=C(O)C1CCCN1S(=O)(=O)c1ccc(Cl)c(Cl)c1 (stereo not given)
inactive: growth inhibition [1] -5.33% | growth inhibition [2] -3.77% | viability increase [3] -1.74% | viability [4] 98.6% | viability [5] 106% | inhibition [6] -0.11% | RAM network inhibition [7] 1.89%

CCOC(=O)C1=C(Nc2cccc(Cl)c2)OCC1=O
inactive: growth inhibition [1] -17.9% | growth inhibition [2] 3.65% | viability increase [3] -1.85% | viability [4] 102% | viability [5] 99% | inhibition [6] 2.21% | RAM network inhibition [7] 4.51%

Cc1ccc(-n2nnc3c(=O)n(Cc4ccccc4C)cnc32)cc1
inactive: growth inhibition [1] -4.99% | growth inhibition [2] -6.7% | viability increase [3] -0.53% | viability [4] 102% | viability [5] 100% | inhibition [6] 2.44% | RAM network inhibition [7] 4.84%

CCCS(=O)(=O)NCCc1cc2ccc(OC)cc2[nH]c1=O
inactive: growth inhibition [1] -13.2% | growth inhibition [2] -5.31% | viability increase [3] -2.79% | viability [4] 97.4% | viability [5] 90.1% | inhibition [6] 2.56% | RAM network inhibition [7] 2.19%

O=C(NCCc1ccccc1)c1ccc2c(c1)N(Cc1ccccc1)C(=O)CS2=O (stereo not given)
inactive: growth inhibition [1] 0.9% | growth inhibition [2] -2.98% | viability increase [3] 0.8% | viability [4] 96.3% | viability [5] 88.7% | inhibition [6] 0.2% | RAM network inhibition [7] 3.6%

CCOC(=O)C1C(=O)OC2(CCOC(C)(C)C2)C1C(=O)OCC (stereo not given)
inactive: growth inhibition [1] 1.65% | growth inhibition [2] 7.69% | viability increase [3] -0.15% | viability [4] 105% | viability [5] 100% | inhibition [6] 1.38% | RAM network inhibition [7] 0.98%

CCOC(=O)N1CCN(C(=O)c2cnn3ccccc23)CC1
inactive: growth inhibition [1] -9.02% | growth inhibition [2] -2.02% | viability increase [3] -1.3% | viability [4] 103% | viability [5] 100% | inhibition [6] 4.82% | RAM network inhibition [7] -1.68%

O=C(NCCn1cc(SCC(=O)N2CCOCC2)c2ccccc21)c1ccccc1
inactive: growth inhibition [1] 1.06% | growth inhibition [2] -5.21% | viability increase [3] 0.4% | viability [4] 97% | viability [5] 99.8% | inhibition [6] -0.225% | RAM network inhibition [7] 0.78%

O=C(C1CCN(S(=O)(=O)c2cccc3cccnc23)CC1)N1CC=C(c2ccccc2)CC1
inactive: growth inhibition [1] 6.34% | growth inhibition [2] 9.98% | viability increase [3] -2.61% | viability [4] 79.9% | viability [5] 83% | inhibition [6] 1.93% | RAM network inhibition [7] 2.07%

CC(C)CCn1c(SCC(N)=O)nc2c1c(=O)n(C)c(=O)n2C
inactive: growth inhibition [1] -11.8% | growth inhibition [2] -14.9% | viability increase [3] 0.12% | viability [4] 103% | viability [5] 102% | inhibition [6] -0.76% | RAM network inhibition [7] 2%

CCN1C(=O)c2ccccc2S(=O)c2ccc(C(=O)N3CCN(C(=O)c4ccco4)CC3)cc21 (stereo not given)
inactive: growth inhibition [1] -1.51% | growth inhibition [2] 7.19% | viability increase [3] -2.16% | viability [4] 101% | viability [5] 92.5% | inhibition [6] 1.33% | RAM network inhibition [7] 7.96%

O=c1c2ccccc2nnn1CSc1nnc(-c2ccco2)o1
inactive: growth inhibition [1] -8.6% | growth inhibition [2] 2.08% | viability increase [3] -4.5% | viability [4] 83.3% | viability [5] 86.5% | inhibition [6] 0.57% | RAM network inhibition [7] 0.46%

C=CCSc1nc2c(c(=O)[nH]c(=O)n2C)n1Cc1ccc(C)cc1
inactive: growth inhibition [1] -12.1% | growth inhibition [2] -7.22% | viability increase [3] -3.38% | viability [4] 90.1% | viability [5] 86.4% | inhibition [6] 2.6% | RAM network inhibition [7] 7.02%

O=C(O)Cc1ccc(NC(=O)C2CCCCC2C(=O)O)cc1 (stereo not given)
inactive: growth inhibition [1] -15% | growth inhibition [2] -6.54% | viability increase [3] 0.06% | viability [4] 95.5% | viability [5] 103% | inhibition [6] 0.385% | RAM network inhibition [7] 2.44%

COc1ccc(-c2nc(-c3ccc(NC(=O)c4ccncc4)cc3)no2)cc1OC
inactive: growth inhibition [1] -3.46% | growth inhibition [2] 9.41% | viability increase [3] 0.06% | viability [4] 42.6% | viability [5] 50.8% | inhibition [6] 2.85% | RAM network inhibition [7] 2.92%

COc1cc(Br)cc(-c2nc3c(c(=O)[nH]c(=O)n3Cc3ccccc3)n2C)c1O
inactive: growth inhibition [1] 3.34% | growth inhibition [2] -0.8% | viability increase [3] -1.31% | viability [4] 89.6% | viability [5] 87.6% | inhibition [6] 2.02% | RAM network inhibition [7] 3.23%

Reference: PubChem BioAssay
